From ChEMBL document CHEMBL1150307, “Design, synthesis and evaluation of novel sulfonyl pyrrolidine derivatives as matrix metalloproteinase inhibitors” (Bioorg Med Chem, 2008)

What was measured:
[1] = biological target: 72 kDa type IV collagenase (Homo sapiens, UniProt P08253); assay: Inhibition of MMP2
Summary of the method: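 Run in borate buffer (50 mM, pH 8.5) with succinylated gelatin as substrate. Enzyme and inhibitor were preincubated 30 min at 37 °C, then substrate was added for 60 min at 37 °C. Picrylsulfonic acid (0.03%) was added for 20 min at room temperature. Absorbance was read at 450 nm, and % inhibition was calculated against uninhibited and blank wells.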

Aminopeptidase N = Aminopeptidase N (Homo sapiens, UniProt P15144); assay: Inhibition of aminopeptidase N
Chain of Aminopeptidase N (P15144 whole entry): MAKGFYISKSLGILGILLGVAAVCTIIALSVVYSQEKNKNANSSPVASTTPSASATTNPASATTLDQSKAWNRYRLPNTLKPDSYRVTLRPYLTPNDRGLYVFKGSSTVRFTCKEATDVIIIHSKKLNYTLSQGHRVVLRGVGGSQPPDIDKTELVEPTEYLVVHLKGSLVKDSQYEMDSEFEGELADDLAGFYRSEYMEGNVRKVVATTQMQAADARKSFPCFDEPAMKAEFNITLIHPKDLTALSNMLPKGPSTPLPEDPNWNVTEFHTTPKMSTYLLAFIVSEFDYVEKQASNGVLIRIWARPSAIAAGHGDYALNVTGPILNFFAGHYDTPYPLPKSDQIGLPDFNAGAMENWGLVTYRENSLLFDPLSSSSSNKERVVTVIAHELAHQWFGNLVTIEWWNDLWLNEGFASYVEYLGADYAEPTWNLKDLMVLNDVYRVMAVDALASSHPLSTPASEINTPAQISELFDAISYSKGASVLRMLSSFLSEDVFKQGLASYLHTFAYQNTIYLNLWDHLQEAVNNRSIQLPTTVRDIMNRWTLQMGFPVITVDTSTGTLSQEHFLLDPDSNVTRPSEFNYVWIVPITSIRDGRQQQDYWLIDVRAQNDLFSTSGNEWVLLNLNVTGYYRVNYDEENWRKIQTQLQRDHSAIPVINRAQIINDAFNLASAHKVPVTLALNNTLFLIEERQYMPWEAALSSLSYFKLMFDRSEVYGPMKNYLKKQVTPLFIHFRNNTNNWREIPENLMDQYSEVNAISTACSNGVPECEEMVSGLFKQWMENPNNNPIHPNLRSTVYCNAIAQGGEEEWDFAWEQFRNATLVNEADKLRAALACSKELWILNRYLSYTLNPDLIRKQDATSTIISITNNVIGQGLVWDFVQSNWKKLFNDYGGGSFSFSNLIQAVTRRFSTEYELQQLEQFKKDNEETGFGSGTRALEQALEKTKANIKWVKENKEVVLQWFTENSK
Summary of the method: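 Enzyme and inhibitor were preincubated in sodium phosphate buffer (50 mM, pH 7.2) for 30 min at 37 °C. L-leucine p-nitroanilide was then added and incubated a further 60 min at 37 °C. Absorbance at 405 nm was used to calculate inhibition rates.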

Chain of 72 kDa type IV collagenase (P08253 whole entry): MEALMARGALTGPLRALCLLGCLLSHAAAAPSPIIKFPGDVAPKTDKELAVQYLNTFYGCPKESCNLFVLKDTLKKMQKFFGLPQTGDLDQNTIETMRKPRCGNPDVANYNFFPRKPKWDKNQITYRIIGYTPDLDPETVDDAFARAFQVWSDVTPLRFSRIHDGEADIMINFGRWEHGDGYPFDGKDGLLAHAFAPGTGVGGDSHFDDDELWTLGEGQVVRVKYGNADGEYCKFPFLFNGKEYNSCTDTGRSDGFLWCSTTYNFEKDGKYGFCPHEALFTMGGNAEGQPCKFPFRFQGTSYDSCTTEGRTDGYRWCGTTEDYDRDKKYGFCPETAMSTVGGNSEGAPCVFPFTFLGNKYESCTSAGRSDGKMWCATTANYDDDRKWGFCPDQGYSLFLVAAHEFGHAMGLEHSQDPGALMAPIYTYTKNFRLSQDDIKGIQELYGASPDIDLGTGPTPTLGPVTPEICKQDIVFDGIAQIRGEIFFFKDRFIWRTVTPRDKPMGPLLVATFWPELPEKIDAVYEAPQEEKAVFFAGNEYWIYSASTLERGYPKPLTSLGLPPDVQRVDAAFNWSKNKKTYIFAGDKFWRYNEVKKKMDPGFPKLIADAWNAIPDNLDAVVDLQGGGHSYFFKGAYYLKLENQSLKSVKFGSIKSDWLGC

Compound | IC50 [1] [µM] | IC50 (Aminopeptidase N) [µM]
COc1ccc(/C=C/C(=O)N2C[C@@H](NC(=O)c3cccnc3)C[C@H]2C(=O)NO)cc1OC | 0.009 | 142
COC(=O)[C@@H]1CC2(CN1S(=O)(=O)c1ccc(C)cc1)OCCCO2 | 0.2 | 174
COC(=O)[C@@H]1CC2(CN1S(=O)(=O)c1ccc(C)cc1)OCCCCO2 | 0.3 | 124
COC(=O)[C@@H]1CC2(CN1S(=O)(=O)c1ccccc1)OCCO2 | 0.2 | 151
O=C(NO)[C@@H]1CC2(CN1S(=O)(=O)c1ccccc1)OCCCCO2 | 0.012 | 107
Cc1ccc(S(=O)(=O)N2CC3(C[C@H]2C(=O)NO)OCCCCO3)cc1 | 0.008 | 73.2
O=C(NO)[C@@H]1CC2(CN1S(=O)(=O)c1ccccc1)OCCO2 | 0.008 | 57.8
O=C(NO)[C@@H]1CC2(CN1S(=O)(=O)c1ccccc1)OCCCO2 | 0.011 | 82.7
COC(=O)[C@@H]1CC(=O)CN1S(=O)(=O)c1ccc(C)cc1 | 0.4 | 54.9
COC(=O)[C@@H]1CC2(CN1S(=O)(=O)c1ccccc1)OCCCCO2 | 1.5 | 135
COC(=O)[C@@H]1CC(=O)CN1S(C)(=O)=O | 9.5 | 92.6
COC(=O)[C@@H]1CC2(CN1S(=O)(=O)c1ccccc1)OCCCO2 | 1.1 | 168
COC(=O)[C@@H]1CC(=O)CN1S(=O)(=O)c1ccccc1 | 2 | 75.8
Cc1ccc(S(=O)(=O)N2CC3(C[C@H]2C(=O)NO)OCCO3)cc1 | 0.003 | 48.5
COC(=O)[C@@H]1CC2(CN1S(=O)(=O)c1ccc(C)cc1)OCCO2 | 0.1 | 156
Cc1ccc(S(=O)(=O)N2CC3(C[C@H]2C(=O)NO)OCCCO3)cc1 | 0.006 | 61.8
COC(=O)[C@@H]1C[C@@H](O)CN1S(C)(=O)=O (relative stereo) | 7.1 | 41.6
COC(=O)[C@@H]1C[C@@H](O)CN1S(=O)(=O)c1ccccc1 (relative stereo) | 0.8 | 53.8
COC(=O)[C@@H]1C[C@@H](O)CN1S(=O)(=O)c1ccc(C)cc1 (relative stereo) | 0.1 | 38.4
